Experimental findings from ChEMBL document CHEMBL4732146, “Nitric oxide-donating and reactive oxygen species-responsive prochelators based on 8-hydroxyquinoline as anticancer agents” (Eur J Med Chem, 2021) are described below.

Molecules are shown by their SMILES. The source made the active and inactive calls. The calls are words filed in the database; no cut-off is given here.

Series [1] relates to PANC-1. The series is described as follows: Cytotoxicity against human PANC-1 cells assessed as reduction in cell viability measured after 48 hrs in presence of FeCl3 by MTT assay. It is filed as functional, cell-based. As to conditions: PANC-1, 48 h. Summed up:
(§1)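 Cells seeded 6 × 10⁴ per well, cultured 24 h at 37 °C under 5% CO₂, then exposed to compound for 48 h, with or without 50 µM CuCl₂ or FeCl₃ co-incubation. MTT added for 4 h at 37 °C, formazan dissolved in DMSO, A490 read. IC50 reported as mean (SD), n = 3.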
In general terms: Formazan colour is commonly taken as a measure of viable cells.

The subject of series [2] is SW1990. Briefly: Cytotoxicity against human SW1990 cells assessed as reduction in cell viability measured after 48 hrs in presence of FeCl3 by MTT assay. It is filed as functional, cell-based. As to conditions: SW1990, 48 h. Summed up:
as §1

The nature of series [3]: Stability of compound in pH 5 PBS buffer assessed as parent compound remaining measured after 24 hrs by RP-HPLC analysis. The series is classed as physicochemical. The note with it: read-out: Stabilty. In a few lines: (§2)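 Compound (1 µM) stirred at 37 °C either in PBS (pH 5.0, 7.4 or 10.0) containing 5% DMSO or in DMEM with 10% FBS. Aliquots were analysed by RP-HPLC (0.1% TFA water/methanol gradient, 256 nm) for remaining intact compound, up to 24 h.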

Series [4] can be described thus: Stability of compound in pH 10 PBS buffer assessed as parent compound remaining measured after 24 hrs by RP-HPLC analysis. It is filed as physicochemical. The note with it: read-out: Stabilty. Summed up:
as §2

Series [5] can be described thus: Stability of compound in DMEM with 10% fetal bovine serum assessed as parent compound remaining measured after 24 hrs by RP-HPLC analysis. It is filed as cell-free. In a few lines:
as §2

The nature of series [6]: Prodrug activation in tBuO at 100 uM measured after 1 hr by RP-HPLC analysis. In a few lines: (§3)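 Compound (100 µM) incubated at 37 °C for 1 h with one of: ROS species (1 mM), NO solution (1 mM), GSH (200 µM), CuCl₂ (10 µM) or FeCl₃ (10 µM). Percent decomposed was determined by RP-HPLC (ODS column, 0.1% TFA water/methanol gradient, 1 mL/min, 256 nm).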
A short description of series [7]: Prodrug activation in NO at 100 uM measured after 1 hr by RP-HPLC analysis. Summed up:
as §3

Series [8] can be described thus: Stability of compound in presence of GSH at 100 uM measured after 1 hr by RP-HPLC analysis. The series is classed as physicochemical. In a few lines:
as §3

The nature of series [9]: Stability of compound in presence of Fe3+ at 100 uM measured after 1 hr by RP-HPLC analysis. The series is classed as physicochemical. Summed up:
as §3

The nature of series [10]: Metal chelating activity assessed as compound-Cu2+ complex formation by measuring intracellular HO level in human SW1990 cells at 10 uM measured after 1 hr in presence of CuCl2 by HO probe based confocal laser scanning microscopic analysis. It is filed as cell-based. Summed up:
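SW1990 cells at 80% confluence were loaded with 20 µM HO· probe at 37 °C for 30 min and rinsed. They then received 50 µM CuCl₂, followed by 10 µM compound for 1 h. For the scavenger arm, 1 mM tempol was given for 30 min before CuCl₂. CLSM imaging at λex 570 / λem 650 nm gave mean intensity; n = 3.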

Series [11] can be described thus: Drug metabolism in human SW1990 cells assessed as nitric oxide release at 8 to 12 uM measured after 24 hrs by DAF-FM DA probe based flow cytometry. The series is classed as ADME, cell-based. The note with it: sw1990, 24 h, dose 8-12 µM. In a few lines:
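SW1990 cells at 80% confluence loaded with 5 µM DAF-FM DA for 20 min at 37 °C, rinsed, then incubated with compound. Optional 1 h pretreatment with 50 µM carboxyl-PTIO before 12 µM treatment. Fluorescence read by flow cytometry (ex 495 / em 515 nm). Mean ± SD, n = 3.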
(In general: In flow cytometry, cells or beads pass a laser one at a time.)

The test system of series [12] is SW1990. The series is described as follows: Cytotoxicity against human SW1990 cells assessed as reduction in cell viability at 10 to 20 uM measured after 48 hrs in presence of ROS quencher NAC by MTT assay. The series is classed as functional, cell-based. As to conditions: dose 10-20 µM. In a few lines: (§4)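 SW1990 cells pretreated 1 h at 37 °C with 20 mM NAC or 50 µM carboxy-PTIO, then treated 48 h with compound at 10 or 20 µM. Percent cell death by MTT (A490). Mean ± SD, n = 3.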

Series [13] concerns SW1990. Briefly: Cytotoxicity against human SW1990 cells assessed as reduction in cell viability at 10 to 20 uM measured after 48 hrs in presence of NO scavenger Carboxyl-PTIO by MTT assay. The series is classed as functional, cell-based. As to conditions: dose 10-20 µM. Summed up:
as §4

In series [14] the test system is SW1990. Briefly: Induction of apoptosis in human SW1990 cells at 12 uM measured after 24 hrs in presence of ROS quencher NAC by Annexin V-FITC/propidium iodide staining based flow cytometry. The series is classed as functional, cell-based. Summed up:
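SW1990 cells seeded 5 × 10⁵ per well and grown 24 h, then treated 24 h at 8 or 12 µM. Optional 1 h pretreatment with 20 mM NAC or 50 µM carboxyl-PTIO before 12 µM treatment. Cells stained with annexin V-FITC 15 min and PI 5 min at room temperature in the dark, then analysed by flow cytometry. Mean ± SD, n = 3.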

The test system of series [15] is SW1990. Briefly: Induction of mitochondrial membrane potential loss in human SW1990 cells at 8 to 12 uM measured after 24 hrs by JC1 staining based flow cytometry. It is filed as functional, cell-based. The note with it: dose 8-12 µM. In a few lines:
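SW1990 cells seeded at 5 × 10⁵ per well, grown 24 h, then exposed to compound for 24 h. Stained with JC-1 per kit instructions. Flow cytometry gave the percentage of cells with healthy or collapsed mitochondrial membrane potential. Mean ± SD, n = 3.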

Series [16] deals with SW1990. The series is described as follows: Induction of apoptosis in human SW1990 cells assessed as increase in cleaved caspase-9 expression at 8 to 12 uM measured after 24 hrs by Western blot analysis. It is filed as functional, cell-based. As to conditions: dose 8-12 µM. In a few lines:
(§5)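 SW1990 cells seeded 5 × 10⁵ per well and grown 24 h at 37 °C, then treated 24 h. Lysates quantified by BCA, resolved by SDS-PAGE and transferred to nitrocellulose. Blocked in 5% milk, probed overnight at 4 °C for cleaved caspase-3, cleaved caspase-9, Bax and Bcl-2, then HRP secondary 2 h. ECL detection.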
For orientation: In western blotting, separated proteins are transferred to a membrane and probed.

In series [17] the test system is SW1990. Briefly: Induction of apoptosis in human SW1990 cells assessed as increase in Bax-2 expression at 8 to 12 uM measured after 24 hrs by Western blot analysis. It is filed as functional, cell-based. As to conditions: dose 8-12 µM. In a few lines:
as §5

Series [18] relates to SW1990. The series is described as follows: Antitumor activity against human SW1990 cells xenografted in Balb/c nude mouse assessed as tumor size at 20 mg/kg, iv administered every 3 days measured after 21 days (reference value: 1.23 +/- 0.25 cm3). The series is classed as functional. As to conditions: time 21 day. Summed up:
(§6)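 Male BALB/c nude mice, 3–5 weeks old, given 1 × 10⁷ SW1990 cells subcutaneously; when tumors reached about 65 mm³, randomised to groups of eight. Saline vehicle control, dosing intravenously every three days. Tumor size monitored every two days for three weeks; tumors dissected at sacrifice on day 21, volume = d² × D/2 (d smallest, D largest diameter). Mean ± SD.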

Series [19] has as its system SW1990. The series is described as follows: Antitumor activity against human SW1990 cells xenografted in Balb/c nude mouse assessed as tumor growth inhibition at 20 mg/kg, iv administered every 3 days measured after 21 days relative to control. It is filed as functional. As to conditions: 504 h, time 21 day, read-out: TGI. In a few lines:
as §6

As a reminder, the IC50 is the concentration that inhibits the measured activity by half. `O=C(NCCCOc1no[n+]([O-])c1S(=O)(=O)c1ccccc1)c1ccc2cccc(OCc3ccc(B(O)O)cc3)c2n1`: the IC50 stood at 17.6 µM in [1] and 15.4 µM in series [2]. Further, the remaining at 24 h in series [3] and in series [4] was above 80% each time. In addition, the Stability in [5] is above 80%. Further, the Drug metabolism result is “Metabolite_Notdetected” in series [6], “Metabolite_Notdetected” in series [7] and “Metabolite_Detected” in series [11]. Also, the Stabilty result in series [8] and in series [9] was “Stable” throughout. Besides, the outcome in [10], in series [15], in series [16] and in series [17] was Active. Besides, the result in series [12], in series [13] and in [14] was inactive. Also, the Activity in series [18] worked out at 0.47 cm3. Moreover, in [19], the inhibition in vivo at 20 mg/kg came to 61.8%.
